Laboratory results from ChEMBL document CHEMBL4689842, “EUbOPEN Chemogenomics Library wave 1” (2021).
“And” between values parts separate entries of the source, which are not always exact repeats. Equal entries are not always repeated.

How the values were obtained:
Type in all cases: toxicity, cell-based
Fibroblast [1] = assay: Incucyte cell viability with human fibroblast; details: 10 µM, compound concentration 10 uM; further: filed as whole numbers so only -1 and 0 and 1 occur
HEK-293T [2] = assay: Multiplex assay against HEK293T; details: human, 10 µM, compound concentration 10 uM
Procedure, shortened: (§1)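 Values for tubulin, mitochondrial-mass and membrane-permeability phenotypes are per cents of cells with healthy nuclei. These cells were identified by CellPathfinder machine-learning gating of live cells that had been stained at seeding with Hoechst33342, BioTracker Green Microtubule Cytoskeleton Dye, MitoTracker Red and Annexin V Alexa Fluor 680 and imaged on a CQ1 microscope at 37°C and 5% CO2 after compound addition. The gating first set Hoechst high-intensity objects apart from normal cells, then split normal cells into healthy, pyknosed or fragmented nuclei, and pyknosed cells into mitotic or apoptotic.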

U2OS [3] = assay: Incucyte cell viability with U2OS; details: human, 10 µM, compound concentration 10 uM; further: filed as whole numbers so only -1 and 0 and 1 occur
HEK-293T [4] = assay: Incucyte cell viability with HEK293T; details: human, 10 µM, compound concentration 10 uM; further: filed as whole numbers so only -1 and 0 and 1 occur
U2OS [5] = assay: Multiplex assay against U2OS; details: human, 10 µM, compound concentration 10 uM; procedure, shortened: as §1
Fibroblast [6] = assay: Multiplex assay against human fibroblast; details: 10 µM, compound concentration 10 uM; procedure, shortened: as §1
[7] = 6 h, replicate number 1, timepoint 6 hours
[8] = 12 h, replicate number 1, timepoint 12 hours
[9] = 18 h, replicate number 1, timepoint 18 hours
[10] = 24 h, replicate number 1, timepoint 24 hours

COc1cc(C)c(Sc2cnc(NC(=O)c3ccc(CNC(C)C(C)(C)C)cc3)s2)cc1C(=O)N1CCN(C(C)=O)CC1 (stereo not drawn)
Growth Rate (Fibroblast [1]; [7]): 0 | Growth Rate (Fibroblast [1]; [8]): 0 | Growth Rate (Fibroblast [1]; [9]): 0 | Growth Rate (Fibroblast [1]; [10]): 0 | Population Apoptotic (%) (HEK-293T [2]; 12 h, replicate 1): 22% and 18% | Population Fragmented Nuclei (%) (HEK-293T [2]; 12 h, replicate 1): 20% and 17% | Population Healthy Nuclei (%) (HEK-293T [2]; 12 h, replicate 1): 47% and 68% | Population Hoechst High Intensity Objects (%) (HEK-293T [2]; 12 h, replicate 1): 19% and 8% | Population Membrane Permeable-Phenotype (%) (HEK-293T [2]; 12 h, replicate 1): 6% and 3% | Population Mitotic Cells (%) (HEK-293T [2]; 12 h, replicate 1): 77% and 81% | Population Normal (%) (HEK-293T [2]; 12 h, replicate 1): 80% and 91% | Population Pyknosed Nuclei (%) (HEK-293T [2]; 12 h, replicate 1): 31% and 13% | Total Cell Count (HEK-293T [2]; 12 h, replicate 1): 653 and 686 | Population Fragmented Nuclei (%) (HEK-293T [2]; 12 h, replicate 2): 4% and 5% | Population Healthy Nuclei (%) (HEK-293T [2]; 12 h, replicate 2): 86% and 89% | Population Hoechst High Intensity Objects (%) (HEK-293T [2]; 12 h, replicate 2): 3% and 2% | Population Membrane Permeable-Phenotype (%) (HEK-293T [2]; 12 h, replicate 2): 1% | Population Mitochondria Different-Phenotype (%) (HEK-293T [2]; 12 h, replicate 2): 22% and 9% | Population Mitotic Cells (%) (HEK-293T [2]; 12 h, replicate 2): 85% and 95% | Population Normal (%) (HEK-293T [2]; 12 h, replicate 2): 96% and 97% | Population Pyknosed Nuclei (%) (HEK-293T [2]; 12 h, replicate 2): 9% and 4% | Total Cell Count (HEK-293T [2]; 12 h, replicate 2): 1194 and 1652 | Population Apoptotic (%) (HEK-293T [2]; 24 h, replicate 1): 28% and 21% | Population Fragmented Nuclei (%) (HEK-293T [2]; 24 h, replicate 1): 19% and 13% | Population Healthy Nuclei (%) (HEK-293T [2]; 24 h, replicate 1): 65% and 78% | Population Hoechst High Intensity Objects (%) (HEK-293T [2]; 24 h, replicate 1): 14% and 6% | Population Membrane Permeable-Phenotype (%) (HEK-293T [2]; 24 h, replicate 1): 10% and 6% | Population Mitotic Cells (%) (HEK-293T [2]; 24 h, replicate 1): 71% and 78% | Population Normal (%) (HEK-293T [2]; 24 h, replicate 1): 85% and 93% | Population Pyknosed Nuclei (%) (HEK-293T [2]; 24 h, replicate 1): 14% and 7% | Total Cell Count (HEK-293T [2]; 24 h, replicate 1): 664 and 754 | Population Apoptotic (%) (HEK-293T [2]; 24 h, replicate 2): 7% and 4% | Population Fragmented Nuclei (%) (HEK-293T [2]; 24 h, replicate 2): 15% and 22% | Population Healthy Nuclei (%) (HEK-293T [2]; 24 h, replicate 2): 81% and 74% | Population Hoechst High Intensity Objects (%) (HEK-293T [2]; 24 h, replicate 2): 3% | Population Membrane Permeable-Phenotype (%) (HEK-293T [2]; 24 h, replicate 2): 8% and 5% | Population Mitochondria Different-Phenotype (%) (HEK-293T [2]; 24 h, replicate 2): 5% and 2% | Population Mitotic Cells (%) (HEK-293T [2]; 24 h, replicate 2): 92% and 95% | Population Normal (%) (HEK-293T [2]; 24 h, replicate 2): 96% | Population Pyknosed Nuclei (%) (HEK-293T [2]; 24 h, replicate 2): 3% and 2% | Total Cell Count (HEK-293T [2]; 24 h, replicate 2): 2038 and 2847 | Growth Rate (U2OS [3]; 0 h, replicate number 1, timepoint 0 hours): 0 | Growth Rate (U2OS [3]; [7]): 0 | Growth Rate (U2OS [3]; [8]): 0 | Growth Rate (U2OS [3]; [9]): 0 | Growth Rate (U2OS [3]; [10]): 0 | Growth Rate (HEK-293T [4]; [7]): 0 | Growth Rate (HEK-293T [4]; [8]): 0 | Growth Rate (HEK-293T [4]; [9]): 0 | Growth Rate (HEK-293T [4]; [10]): 0 | Population Apoptotic (%) (U2OS [5]; 12 h, replicate 1): 33% and 44% | Population Fragmented Nuclei (%) (U2OS [5]; 12 h, replicate 1): 6% and 2% | Population Healthy Nuclei (%) (U2OS [5]; 12 h, replicate 1): 84% | Population Hoechst High Intensity Objects (%) (U2OS [5]; 12 h, replicate 1): 3% and 4% | Population Mitochondria Different-Phenotype (%) (U2OS [5]; 12 h, replicate 1): 12% and 33% | Population Mitotic Cells (%) (U2OS [5]; 12 h, replicate 1): 66% and 55% | Population Normal (%) (U2OS [5]; 12 h, replicate 1): 96% and 95% | Population Pyknosed Nuclei (%) (U2OS [5]; 12 h, replicate 1): 8% and 6% | Population Tubulin-Different-Phenotype (%) (U2OS [5]; 12 h, replicate 1): 32% | Total Cell Count (U2OS [5]; 12 h, replicate 1): 180 and 143 | Population Apoptotic (%) (U2OS [5]; 12 h, replicate 2): 0% | Population Fragmented Nuclei (%) (U2OS [5]; 12 h, replicate 2): 5% | Population Healthy Nuclei (%) (U2OS [5]; 12 h, replicate 2): 90% and 89% | Population Hoechst High Intensity Objects (%) (U2OS [5]; 12 h, replicate 2): 12% and 8% | Population Mitochondria Different-Phenotype (%) (U2OS [5]; 12 h, replicate 2): 16% and 15% | Population Mitotic Cells (%) (U2OS [5]; 12 h, replicate 2): 100% | Population Normal (%) (U2OS [5]; 12 h, replicate 2): 87% and 91% | Population Pyknosed Nuclei (%) (U2OS [5]; 12 h, replicate 2): 3% and 4% | Population Tubulin-Different-Phenotype (%) (U2OS [5]; 12 h, replicate 2): 24% and 19% | Total Cell Count (U2OS [5]; 12 h, replicate 2): 98 and 130 | Population Apoptotic (%) (U2OS [5]; 24 h, replicate 1): 78% and 28% | Population Fragmented Nuclei (%) (U2OS [5]; 24 h, replicate 1): 2% and 4% | Population Healthy Nuclei (%) (U2OS [5]; 24 h, replicate 1): 90% and 92% | Population Hoechst High Intensity Objects (%) (U2OS [5]; 24 h, replicate 1): 1% | Population Membrane Permeable-Phenotype (%) (U2OS [5]; 24 h, replicate 1): 7% | Population Mitochondria Different-Phenotype (%) (U2OS [5]; 24 h, replicate 1): 14% and 24% | Population Normal (%) (U2OS [5]; 24 h, replicate 1): 98% | Population Pyknosed Nuclei (%) (U2OS [5]; 24 h, replicate 1): 6% and 3% | Population Tubulin-Different-Phenotype (%) (U2OS [5]; 24 h, replicate 1): 18% and 34% | Total Cell Count (U2OS [5]; 24 h, replicate 1): 222 and 212 | Population Apoptotic (%) (U2OS [5]; 24 h, replicate 2): 18% and 40% | Population Fragmented Nuclei (%) (U2OS [5]; 24 h, replicate 2): 3% and 7% | Population Healthy Nuclei (%) (U2OS [5]; 24 h, replicate 2): 80% and 89% | Population Hoechst High Intensity Objects (%) (U2OS [5]; 24 h, replicate 2): 10% and 7% | Population Membrane Permeable-Phenotype (%) (U2OS [5]; 24 h, replicate 2): 15% and 5% | Population Mitochondria Different-Phenotype (%) (U2OS [5]; 24 h, replicate 2): 25% and 33% | Population Mitotic Cells (%) (U2OS [5]; 24 h, replicate 2): 81% and 60% | Population Normal (%) (U2OS [5]; 24 h, replicate 2): 89% and 92% | Population Pyknosed Nuclei (%) (U2OS [5]; 24 h, replicate 2): 16% | Population Tubulin-Different-Phenotype (%) (U2OS [5]; 24 h, replicate 2): 15% and 28% | Total Cell Count (U2OS [5]; 24 h, replicate 2): 108 and 162 | Population Apoptotic (%) (Fibroblast [6]; 12 h, replicate 1): 67% and 75% | Population Fragmented Nuclei (%) (Fibroblast [6]; 12 h, replicate 1): 22% and 35% | Population Healthy Nuclei (%) (Fibroblast [6]; 12 h, replicate 1): 60% and 50% | Population Hoechst High Intensity Objects (%) (Fibroblast [6]; 12 h, replicate 1): 12% | Population Membrane Permeable-Phenotype (%) (Fibroblast [6]; 12 h, replicate 1): 6% | Population Mitotic Cells (%) (Fibroblast [6]; 12 h, replicate 1): 32% and 25% | Population Normal (%) (Fibroblast [6]; 12 h, replicate 1): 87% | Population Pyknosed Nuclei (%) (Fibroblast [6]; 12 h, replicate 1): 14% | Population Tubulin-Different-Phenotype (%) (Fibroblast [6]; 12 h, replicate 1): 4% and 12% | Total Cell Count (Fibroblast [6]; 12 h, replicate 1): 276 and 186 | Population Apoptotic (%) (Fibroblast [6]; 12 h, replicate 2): 50% and 40% | Population Fragmented Nuclei (%) (Fibroblast [6]; 12 h, replicate 2): 46% and 56% | Population Healthy Nuclei (%) (Fibroblast [6]; 12 h, replicate 2): 38% and 33% | Population Hoechst High Intensity Objects (%) (Fibroblast [6]; 12 h, replicate 2): 29% and 43% | Population Membrane Permeable-Phenotype (%) (Fibroblast [6]; 12 h, replicate 2): 10% and 11% | Population Mitochondria Different-Phenotype (%) (Fibroblast [6]; 12 h, replicate 2): 10% and 27% | Population Mitotic Cells (%) (Fibroblast [6]; 12 h, replicate 2): 50% and 60% | Population Normal (%) (Fibroblast [6]; 12 h, replicate 2): 70% and 56% | Population Pyknosed Nuclei (%) (Fibroblast [6]; 12 h, replicate 2): 16% and 9% | Total Cell Count (Fibroblast [6]; 12 h, replicate 2): 71 and 94 | Population Apoptotic (%) (Fibroblast [6]; 24 h, replicate 1): 57% and 91% | Population Fragmented Nuclei (%) (Fibroblast [6]; 24 h, replicate 1): 18% and 31% | Population Healthy Nuclei (%) (Fibroblast [6]; 24 h, replicate 1): 69% and 53% | Population Hoechst High Intensity Objects (%) (Fibroblast [6]; 24 h, replicate 1): 17% and 13% | Population Membrane Permeable-Phenotype (%) (Fibroblast [6]; 24 h, replicate 1): 9% and 6% | Population Normal (%) (Fibroblast [6]; 24 h, replicate 1): 82% and 86% | Population Pyknosed Nuclei (%) (Fibroblast [6]; 24 h, replicate 1): 14% | Total Cell Count (Fibroblast [6]; 24 h, replicate 1): 264 and 192 | Population Apoptotic (%) (Fibroblast [6]; 24 h, replicate 2): 33% and 66% | Population Fragmented Nuclei (%) (Fibroblast [6]; 24 h, replicate 2): 46% and 54% | Population Healthy Nuclei (%) (Fibroblast [6]; 24 h, replicate 2): 42% and 33% | Population Hoechst High Intensity Objects (%) (Fibroblast [6]; 24 h, replicate 2): 23% and 42% | Population Membrane Permeable-Phenotype (%) (Fibroblast [6]; 24 h, replicate 2): 8% and 22% | Population Mitotic Cells (%) (Fibroblast [6]; 24 h, replicate 2): 66% and 33% | Population Normal (%) (Fibroblast [6]; 24 h, replicate 2): 76% and 57% | Population Pyknosed Nuclei (%) (Fibroblast [6]; 24 h, replicate 2): 11% | Total Cell Count (Fibroblast [6]; 24 h, replicate 2): 71 and 92
